For assay [1], the target named is T1, Ectonucleoside triphosphate diphosphohydrolase 3 (Homo sapiens) (UniProt O75355).
T1 sequence (whole entry): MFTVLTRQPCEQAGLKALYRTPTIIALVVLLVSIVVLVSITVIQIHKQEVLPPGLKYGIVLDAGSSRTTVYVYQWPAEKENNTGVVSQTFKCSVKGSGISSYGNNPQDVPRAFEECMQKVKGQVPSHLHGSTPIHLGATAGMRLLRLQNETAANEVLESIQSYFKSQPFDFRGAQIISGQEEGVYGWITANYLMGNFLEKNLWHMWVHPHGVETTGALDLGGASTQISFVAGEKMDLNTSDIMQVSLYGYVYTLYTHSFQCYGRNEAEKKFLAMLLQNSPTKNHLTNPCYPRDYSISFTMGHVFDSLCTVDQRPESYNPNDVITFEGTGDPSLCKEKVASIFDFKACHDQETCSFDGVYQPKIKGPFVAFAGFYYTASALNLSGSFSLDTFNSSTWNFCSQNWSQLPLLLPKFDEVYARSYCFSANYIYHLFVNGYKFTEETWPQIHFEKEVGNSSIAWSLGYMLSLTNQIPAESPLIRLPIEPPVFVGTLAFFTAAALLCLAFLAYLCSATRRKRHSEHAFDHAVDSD
As to the kind of experiment: Inhibition of human NTPDase3 expressed in COS7 cells assessed as amount of inorganic phosphate released using ATP as the substrate at 100 uM after 15 mins by malachite green reagent method. The assay is classed as cell-based. As to conditions: COS-7. The procedure, abridged: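 Protein extracts of transfected COS-7 cells (ecto-5'-nucleotidase: 100 μM AMP substrate; NTPDases: 100 μM ATP) were preincubated 3 min at 37 °C in Tris-Ringer pH 7.3 with inhibitor at 100 μM final. After 15 min, malachite green stop; Pi read at 630 nm. Activity given as % of substrate-only control. Mean ± SD of three experiments in triplicate.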

The target of assay [2] is T2, Ectonucleotide pyrophosphatase/phosphodiesterase family member 1 (Homo sapiens) (UniProt P22413).
T2 sequence (whole entry): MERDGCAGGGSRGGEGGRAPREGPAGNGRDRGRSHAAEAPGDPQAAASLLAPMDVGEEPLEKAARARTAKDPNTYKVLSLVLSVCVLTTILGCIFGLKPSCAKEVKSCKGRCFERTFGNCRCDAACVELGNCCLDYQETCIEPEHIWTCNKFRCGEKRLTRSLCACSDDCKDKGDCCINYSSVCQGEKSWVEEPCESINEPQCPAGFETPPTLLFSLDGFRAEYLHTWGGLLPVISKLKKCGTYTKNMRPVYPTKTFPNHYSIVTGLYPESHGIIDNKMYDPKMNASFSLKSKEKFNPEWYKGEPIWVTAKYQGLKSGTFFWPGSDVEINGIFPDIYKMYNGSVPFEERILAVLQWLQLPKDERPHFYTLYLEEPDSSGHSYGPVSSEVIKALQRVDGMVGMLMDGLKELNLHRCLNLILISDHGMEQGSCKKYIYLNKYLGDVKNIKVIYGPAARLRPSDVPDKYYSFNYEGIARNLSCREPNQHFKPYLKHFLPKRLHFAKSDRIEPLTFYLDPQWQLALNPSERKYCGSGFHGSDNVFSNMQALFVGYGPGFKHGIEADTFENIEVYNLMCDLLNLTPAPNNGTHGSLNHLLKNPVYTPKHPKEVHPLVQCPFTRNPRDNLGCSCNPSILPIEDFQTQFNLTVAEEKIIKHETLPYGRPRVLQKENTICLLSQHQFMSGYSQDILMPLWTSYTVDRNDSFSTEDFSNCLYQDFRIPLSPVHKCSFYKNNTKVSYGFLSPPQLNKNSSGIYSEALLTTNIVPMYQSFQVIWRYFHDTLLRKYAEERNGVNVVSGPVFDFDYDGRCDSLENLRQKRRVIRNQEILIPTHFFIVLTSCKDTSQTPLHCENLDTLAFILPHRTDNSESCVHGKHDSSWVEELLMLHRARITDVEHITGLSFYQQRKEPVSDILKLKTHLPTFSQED
As to the kind of experiment: Inhibition of human NPP1 in human HT29 cells assessed as production of p-nitrophenol using pnp-TMP as the substrate […]. Format: cell-based. As to conditions: HT-29.

For assay [3], the target named is T3, Ectonucleotide pyrophosphatase/phosphodiesterase family member 3 (Homo sapiens) (UniProt O14638).
T3 sequence (whole entry): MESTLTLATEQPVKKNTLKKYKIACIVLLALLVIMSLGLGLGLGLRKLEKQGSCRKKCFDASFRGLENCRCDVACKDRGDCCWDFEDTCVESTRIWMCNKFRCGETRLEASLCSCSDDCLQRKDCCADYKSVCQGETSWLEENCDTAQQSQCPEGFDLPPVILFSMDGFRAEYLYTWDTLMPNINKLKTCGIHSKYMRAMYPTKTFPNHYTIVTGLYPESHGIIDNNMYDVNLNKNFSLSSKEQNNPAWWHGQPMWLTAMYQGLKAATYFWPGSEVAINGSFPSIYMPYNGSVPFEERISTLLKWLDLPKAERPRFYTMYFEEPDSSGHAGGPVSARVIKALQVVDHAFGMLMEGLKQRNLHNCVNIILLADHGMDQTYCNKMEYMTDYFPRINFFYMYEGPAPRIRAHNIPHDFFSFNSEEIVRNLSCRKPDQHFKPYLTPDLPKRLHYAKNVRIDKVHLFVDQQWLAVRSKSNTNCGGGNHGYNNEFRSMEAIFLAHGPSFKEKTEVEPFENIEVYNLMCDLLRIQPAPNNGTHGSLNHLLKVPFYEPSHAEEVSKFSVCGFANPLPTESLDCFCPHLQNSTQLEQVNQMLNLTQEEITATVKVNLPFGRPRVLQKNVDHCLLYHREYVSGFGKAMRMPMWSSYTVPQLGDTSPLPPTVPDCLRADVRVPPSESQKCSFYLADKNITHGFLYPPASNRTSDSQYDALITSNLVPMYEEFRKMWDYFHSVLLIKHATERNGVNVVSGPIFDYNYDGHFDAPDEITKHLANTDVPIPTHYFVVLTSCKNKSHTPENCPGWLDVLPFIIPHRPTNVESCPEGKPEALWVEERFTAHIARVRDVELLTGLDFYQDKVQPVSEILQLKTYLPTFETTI
Description: Inhibition of human NPP3 expressed in COS7 cells assessed as amount of inorganic phosphate released using ATP as the substrate at 100 uM after 15 mins by malachite green reagent method. Format: cell-based. As to conditions: COS-7.

Assay [4] addresses T2, Ectonucleotide pyrophosphatase/phosphodiesterase family member 1 (Homo sapiens). Description: Inhibition of human NPP1 expressed in COS7 cells assessed as production of p-nitrophenol using Ap5A as the substrate at 100 uM after 30 mins […]. The assay is classed as cell-based. As to conditions: COS-7.
In assay [5] the target is T3, Ectonucleotide pyrophosphatase/phosphodiesterase family member 3 (Homo sapiens). Description: Activity of human NPP3 expressed in COS7 cells assessed as production of p-nitrophenol using Ap5A as the substrate at 100 uM after 30 mins by malachite green reagent method. Format: cell-based. The note with it: COS-7.
A further assay deals with P2Y purinoceptor 1 (Homo sapiens, UniProt P47900). Description: Agonist activity at GFP tagged-human P2Y1 receptor expressed in human 1321N1 cells assessed as elevation in calcium level after 30 mins by fluorescence spectrophotometric analysis. Format: functional, cell-based.

Molecules are shown by their SMILES.

P2Y purinoceptor 1, sequence (P47900 whole entry): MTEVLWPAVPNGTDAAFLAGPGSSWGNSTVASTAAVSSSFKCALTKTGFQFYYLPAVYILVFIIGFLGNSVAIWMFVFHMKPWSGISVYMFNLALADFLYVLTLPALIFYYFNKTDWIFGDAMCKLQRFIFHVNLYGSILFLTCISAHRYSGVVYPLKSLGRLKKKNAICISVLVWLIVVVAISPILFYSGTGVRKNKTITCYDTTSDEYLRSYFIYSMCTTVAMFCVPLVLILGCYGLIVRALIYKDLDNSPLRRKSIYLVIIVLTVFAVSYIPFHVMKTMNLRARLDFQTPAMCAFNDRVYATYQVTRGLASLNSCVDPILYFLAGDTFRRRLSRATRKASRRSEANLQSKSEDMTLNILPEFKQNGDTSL

The term inhibition denotes the share of the control response that was lost under treatment. As a reminder, the EC50 is the concentration that produces a half-maximal response. As for `Nc1ncnc2c1ncn2[C@H]1C[C@H](O)[C@@H](COP(=O)(O)CP(=O)(O)OP(=O)(O)CP(=O)(O)OC[C@H]2O[C@@H](n3cnc4c(N)ncnc43)C[C@@H]2O)O1`, the inhibition was found to be 10% in assay [1], 80% in assay [2], 90% in assay [3] and 60% in assay [4]. For the same compound, the Activity in assay [5] stood at 5.5%. Further, on P2Y purinoceptor 1, the EC50 was 30 µM.
As for `Nc1ncnc2c1ncn2[C@@H]1O[C@H](COP(=O)(O)CP(=O)(O)OP(=O)(O)CP(=O)(O)OC[C@H]2O[C@@H](n3cnc4c(N)ncnc43)[C@H](O)[C@@H]2O)[C@@H](O)[C@H]1O`, the inhibition in assay [1] turned out to be 10%; in assay [2], 80%; in assay [3], 65%; in assay [4] it was 20%. The Activity in assay [5] turned out to be 11%. Also, the EC50 at P2Y purinoceptor 1 stood at 9 µM.
As for `BP(=O)(OP(=O)(O)CP(=O)(O)OC[C@H]1O[C@@H](n2cnc3c(N)ncnc32)C[C@@H]1O)OP(=O)(O)CP(=O)(O)OC[C@H]1O[C@@H](n2cnc3c(N)ncnc32)C[C@@H]1O`, the inhibition in assay [1] was 10%; in assay [2] it was 90%; in assay [3], 65%; in assay [4], 60%. In assay [5], the Activity was found to be 5.5%. In addition, at P2Y purinoceptor 1, the EC50 is no less than 30 µM.
Take `BP(=O)(OP(=O)(O)CP(=O)(O)OC[C@H]1O[C@@H](n2cnc3c(N)ncnc32)[C@H](O)[C@@H]1O)OP(=O)(O)CP(=O)(O)OC[C@H]1O[C@@H](n2cnc3c(N)ncnc32)[C@H](O)[C@@H]1O`: the inhibition in assay [1] is 10%; in assay [2] it was 90%; in assay [3], 90%; in assay [4] it was 60%. Further, in assay [5], the Activity was 12%. Also, the EC50 at P2Y purinoceptor 1 amounted to 0.3 µM.

The record behind these values is ChEMBL document CHEMBL1799960, “Diadenosine 5',5''-(boranated)polyphosphonate analogues as selective nucleotide pyrophosphatase/phosphodiesterase inhibitors” (J Med Chem, 2010).
